Screening data from PubChem.
E-selectin induc: E-selectin induction in HUVECs, primary screen, imaging, HUVEC, immunofluorescence imaging, single point; AID 686992, 2013; normalized: neutral wells 0, TNF-alpha wells 100; 260,000 tested, 0.37% active; activation, % at 7.58 µM;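 active means mean E-selectin-positive cell signal at least 10% of the positive control, reached in at least 60% of replicates, without over 20% cell loss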
Target sequence (P16581 whole entry, looked up): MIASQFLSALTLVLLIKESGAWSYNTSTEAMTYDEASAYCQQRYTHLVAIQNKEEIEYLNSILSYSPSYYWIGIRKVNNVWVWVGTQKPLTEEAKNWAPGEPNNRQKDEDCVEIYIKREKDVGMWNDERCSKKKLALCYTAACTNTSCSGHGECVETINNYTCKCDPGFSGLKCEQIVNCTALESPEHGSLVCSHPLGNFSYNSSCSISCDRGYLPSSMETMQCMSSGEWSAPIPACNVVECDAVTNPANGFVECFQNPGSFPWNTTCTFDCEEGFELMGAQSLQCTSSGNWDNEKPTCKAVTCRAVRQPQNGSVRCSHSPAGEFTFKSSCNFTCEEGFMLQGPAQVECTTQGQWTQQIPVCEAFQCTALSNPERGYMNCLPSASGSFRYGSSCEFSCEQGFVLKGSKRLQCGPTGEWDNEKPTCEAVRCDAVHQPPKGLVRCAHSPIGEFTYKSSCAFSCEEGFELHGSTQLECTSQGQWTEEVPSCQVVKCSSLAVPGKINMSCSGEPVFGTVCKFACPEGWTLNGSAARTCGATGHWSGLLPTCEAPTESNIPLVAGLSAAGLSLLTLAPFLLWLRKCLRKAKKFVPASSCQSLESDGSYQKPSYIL
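Read-out basis: % PE-positive cells; Test system: HUVEC primary endothelial cells; Technique: immunofluorescence imaging; Dosing: single-point compound dose.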
SIRT5 block: SIRT5 desuccinylase inhibitors, primary screen, biochemical, fluorescence imaging, single point, set 5 | AID 652115, 2013 | inhibition, % at 15 µM | 330,000 tested, 1.1% active | NAD-dependent protein deacylase sirtuin-5, mitochondrial (Homo sapiens), Q9NXA8 | Purified SirT5, succinyl-peptide AMC, trypsin-coupled fluorescence; in the data active means inhibition above about 15%
Ecoli rRNA inh: reduced GFP signal of wild-type E. coli, primary screen, bacterial rRNA inhibitor project, GFP/RFP fluorescence, OD600, single point. E. coli WT GFP vs humanized-ribosome RFP mutants, 24 h; active compounds read low; DMSO median 0, no signal -100. GFP signal change (wild-type ribosome), % (no concentration beside the values). 350,000 tested, 1.6% active;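 active means significant combined selectivity score with lowered wild-type GFP, culture density cut under 30%, mutant RFP and density less affected; inactive means any of these conditions unmet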
C2C12 statin: suppressors of statin myotoxicity in C2C12 myotubes, primary screen, cell-based, single point, plate reader; C2C12 myotubes + simvastatin, ATP luminescence, 48 h; scaled: DMSO 0, geranylgeraniol control 100; rescue of ATP level, % at 7.49 µM; 330,000 tested, 0.78% active; AID 602340, 2012;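 active means mean ATP rescue above about 67%, or every replicate alone reaching that limit, limit read from the data, passing the limit was not always enough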;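 further: myotubes were challenged with 10 µM simvastatin during compound exposure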
FGF22 binding: binders of human FGF22 protein, primary screen, FGF22 synaptogenesis inhibitor project, biophysical, thermal shift, single point; Fibroblast growth factor 22 (Homo sapiens), Q9HCT0; recombinant FGF22 thermal shift, SYPRO orange fluorescence; percent of sucrose octasulfate shift, DMSO zero; activity (Tm shift, normalised), % at 9.99 µM; 340,000 tested, 1.5% active;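 active means mean Tm shift, scaled 0 neutral to 100 positive control, at about 1.3% or above, every replicate too, limit read from the data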
FN deposition inh: inhibitors of fibronectin matrix deposition, primary screen, AH1F cells, Alexa488-fibronectin fluorescence, plate reader; AH1F fibroblasts, overnight; AID 743247, 2014; inhibition, % at 12.6 µM; 350,000 tested, 0.086% active;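 active means mean inhibition across replicates of 30% or more, regardless of how many single replicates reach that level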;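 further: positive control wells lacked labelled fibronectin entirely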
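Schedule: 1 h cell adhesion before compound, then overnight fibronectin incubation; test system: AH1F fibroblast monolayer depositing Alexa488-labelled fibronectin into matrix; quantity: 10000 AH1F cells per well; probe or stimulus: fluorescent fibronectin at 24 nM final; signal: fluorescence, ex 485 nm, em 525 nm; evaluation: percent inhibition as loss of matrix-bound fibronectin fluorescence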
* hit, by the source's call. Most compounds without a hit are left out; they make up all but 4% or so of the library.

What do the screens show for `CCCNC(=O)N1C[C@H]2[C@@H](c3ccccc31)[C@@H](CO)N2Cc1cccc(OC)c1`?
E-selectin induc: 0.3; SIRT5 block: 9.2; Ecoli rRNA inh: 0.9; C2C12 statin: 12.1; FGF22 binding: -0.4; FN deposition inh: -1.8

How did CNC(=S)NNC(=O)c1noc(C)c1C(=O)N1CCN(C(c2ccccc2)c2ccccc2)CC1 do in these assays?
SIRT5 block: 1.6; Ecoli rRNA inh: 2.6; C2C12 statin: 0.3; FGF22 binding: 43.6*; FN deposition inh: 8.5

Results for CCN(CC)C(=O)C1=C(C)N(Cc2ccccc2)C(=O)C(CC(=O)NC2CC2)C1 (configuration not stated) ?
E-selectin induc: -0.1; Ecoli rRNA inh: 5.2; C2C12 statin: -5.3; FGF22 binding: 43.8*; FN deposition inh: -1.9

How did Cc1ccc(NC(=O)CN2C(=O)S/C(=C/c3ccc(-c4cccc(C(=O)O)c4)o3)C2=O)cc1 do in these assays?
E-selectin induc: -1.2; SIRT5 block: -0.7; Ecoli rRNA inh: -20.1; FGF22 binding: 43.4*; FN deposition inh: 4.3

What do the screens show for `O=C(COc1ccccc1Cl)NC(=S)N1CCc2ccccc21`?
SIRT5 block: -0.4; Ecoli rRNA inh: -51.9*; FGF22 binding: 0.2

How did CCN1CCN(c2ccc(S(=O)(=O)N3CCCCC3)cc2NC(=O)/C=C/c2cccc(OC)c2OC)CC1 do in these assays?
E-selectin induc: 0.0; SIRT5 block: 0.0; Ecoli rRNA inh: -20.2*; FGF22 binding: -0.2; FN deposition inh: 3.6

What do the screens show for `Cc1ccc(N2CC(C(=O)Nc3ccc(S(=O)(=O)Nc4nccs4)cc3)CC2=O)cc1C` (configuration not stated)?
E-selectin induc: -0.1; SIRT5 block: 18.1*; Ecoli rRNA inh: 6.9; C2C12 statin: -2.3; FGF22 binding: 0.0; FN deposition inh: 0.4

What do the screens show for `CC(C)(C)[S@@](=O)N1Cc2cc(C(=O)NCc3ccccc3F)nc(-c3cccc(-c4cncnc4)c3)c2[C@H]1CCO`?
SIRT5 block: 0.8; Ecoli rRNA inh: -29.5; C2C12 statin: -10.4; FGF22 binding: 0.6; FN deposition inh: 31.0*

Results for Cc1ccc(S(=O)(=O)NCC(=O)NCC(=O)OCC(=O)NC(=O)NC(C)(C)C)cc1C ?
SIRT5 block: -2.6; Ecoli rRNA inh: 7.3; FGF22 binding: 43.0*; FN deposition inh: 3.1

What do the screens show for `COC(=O)CCCC(=O)N1CCOCCN(C(=O)CCCC(=O)OC)CCOCC1`?
C2C12 statin: 110.4*

Results for Cc1cc(C)cc(NC(=O)CSc2nnc(Cn3c(=O)sc4ccccc43)n2C)c1 ?
E-selectin induc: 0.0; Ecoli rRNA inh: 4.0; C2C12 statin: 7.8; FGF22 binding: 43.3*; FN deposition inh: 3.9

How did CCOC(=O)c1ccc(CC2SC(N)=NC2=O)cc1 (configuration not stated) do in these assays?
E-selectin induc: -0.2; SIRT5 block: -1.0; Ecoli rRNA inh: 11.3; C2C12 statin: 0.4; FGF22 binding: -0.1; FN deposition inh: 3.5

Results for CCN1C(=O)[C@H]2[C@@H](c3ccc(-c4ccc(OC)cc4)cc3)N3CCC[C@@]3(C(=O)OC)[C@H]2C1=O ?
E-selectin induc: 0.7; Ecoli rRNA inh: 0.7; C2C12 statin: 8.7; FGF22 binding: -0.5; FN deposition inh: 5.9

How did C[C@H](CO)N1C[C@H](C)[C@@H](CN(C)Cc2ccccc2)Oc2ccc(NC(=O)C3CC3)cc2CC1=O do in these assays?
E-selectin induc: 0.2; SIRT5 block: -3.6; Ecoli rRNA inh: 1.5; C2C12 statin: 8.3; FGF22 binding: 0.3

How did COc1ccccc1C(=O)NNC(=O)c1ccccc1F do in these assays?
SIRT5 block: -1.3; Ecoli rRNA inh: 16.8; FGF22 binding: 43.7*; FN deposition inh: -10.7

Results for CC(C)NC(=O)CSc1nc(N)c(NC(=O)c2ccccc2F)c(=O)[nH]1 ?
E-selectin induc: -0.6; SIRT5 block: -9.1; Ecoli rRNA inh: 18.4; FGF22 binding: 0.2; FN deposition inh: -8.7

What do the screens show for `CN(C)CCCNC(=O)C[C@@H]1CC[C@H](NS(=O)(=O)c2ccc(F)cc2)[C@@H](CO)O1`?
E-selectin induc: 0.7; SIRT5 block: 0.5; Ecoli rRNA inh: 3.3; C2C12 statin: 6.0; FGF22 binding: -0.1

What do the screens show for `C[C@H]1CN([C@@H](C)CO)C(=O)c2cccc(NS(=O)(=O)c3ccc(Cl)cc3)c2O[C@H]1CN(C)S(=O)(=O)c1ccc(F)cc1`?
E-selectin induc: -0.4; Ecoli rRNA inh: 3.8; C2C12 statin: 1.4; FGF22 binding: 0.2

How did COCCNC(=O)c1ccc(-c2cn[nH]c2)c2ccoc12 do in these assays?
E-selectin induc: -0.2; SIRT5 block: -3.9; Ecoli rRNA inh: 14.5; C2C12 statin: 1.2; FGF22 binding: -0.2; FN deposition inh: 22.8

What do the screens show for `CCOc1ccc(NC(=S)NC(C)C(c2ccccc2)N2CCN(C)CC2)cc1` (configuration not stated)?
SIRT5 block: 0.5; Ecoli rRNA inh: 0.2; FGF22 binding: -0.1

Results for CCOCCCNc1c2c(nc3cc(-c4ccc(F)cc4)nn13)CCC2 ?
E-selectin induc: 2.0; SIRT5 block: -4.3; Ecoli rRNA inh: 10.8; FGF22 binding: 43.1*; FN deposition inh: -14.4

Results for O=C(CCl)N=c1sccn1Cc1ccc(Cl)cc1Cl ?
SIRT5 block: -6.3; Ecoli rRNA inh: -24.1; FGF22 binding: 44.0*; FN deposition inh: 25.0

Results for CC1CCC2(CC1)NC(=O)N(CC(=O)Nc1ccc(N3CCOCC3)cc1)C2=O (configuration not stated) ?
SIRT5 block: -4.9; Ecoli rRNA inh: -2.8; C2C12 statin: -5.6; FGF22 binding: -0.2

What do the screens show for `CCNC(=O)C[C@@H]1CC[C@H]2[C@H](COc3ccc(NC(=O)c4ccc(C(F)(F)F)cc4)cc3C(=O)N2C)O1`?
E-selectin induc: 0.2; SIRT5 block: 1.2; Ecoli rRNA inh: -5.0; C2C12 statin: -2.7; FGF22 binding: -0.1; FN deposition inh: -4.2

What do the screens show for `Cn1cc(/C=C2\SC(=O)N(c3ccc(O)cc3)C2=O)c2ccccc21`?
E-selectin induc: -0.1; SIRT5 block: -1.0; Ecoli rRNA inh: -34.5*; FGF22 binding: 0.1; FN deposition inh: -12.1
